Test results: ChEMBL document CHEMBL2321740, “Arylazanylpyrazolone derivatives as inhibitors of mutant superoxide dismutase 1 dependent protein aggregation for the treatment of amyotrophic lateral sclerosis” (J Med Chem, 2013)
The source made the active and inactive calls. The rule behind the calls is not given here.

Legend:
[1] = Inhibition of SOD1 mutant (unknown origin); design: species or system Homo sapiens
[2] = tested on: PC-12; assay: Inhibition of SOD1 mutant -induced cytotoxicity in rat PC12 cells after 24 hrs by fluorescence assay in presence of proteosome inhibitor MG132; type: cell-based
Procedure, shortened: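 PC12 cells expressing G93A SOD1 seeded at 15000 cells/well, held 24 h, then given compound in 12-point dose-response, top concentration 32 μM, halved at each step. After 24 h with compound, MG132 added (final 100 nM). Viability read 48 h later: cells washed twice with PBS, Calcein-AM 1 μM final for 20 min at room temperature, fluorescence intensity measured.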

[3] = Inhibition of SOD1 mutant -induced cytotoxicity in cortical neurons after 24 hrs by fluorescence assay in presence of proteosome inhibitor MG132
[4] = tested on: Liver microsomes; assay: Half life in human liver microsomes in presence of NADPH; type: ADME, Microsome
[5] = tested on: Liver; assay: Half life in mouse liver microsomes in absence of NADPH; type: ADME, Microsome
[6] = tested on: Caco-2; assay: Apparent permeability of the compound from apical to basolateral side in human Caco2 cells; type: ADME, cell-based
[7] = tested on: Liver microsomes; assay: Half life in human liver microsomes in absence of NADPH; type: ADME, Microsome
[8] = tested on: Caco-2; assay: Efflux ratio of permeability from basolateral to apical side over apical to basolateral side in human Caco2 cells; type: ADME, cell-based
[9] = tested on: Liver; assay: (§1) Half life in mouse liver microsomes in presence of NADPH; type: ADME, Microsome; details: microsomes
[10] = tested on: Caco-2; assay: Apparent permeability of the compound from basolateral to apical side in human Caco2 cells; type: ADME, cell-based
[11] = Aqueous solubility of the compound; type: physicochemical; details: buffer
[12] = as §1; type: ADME, Microsome; details: liver microsomes
[13] = Inhibition of SOD1 mutant -induced cytotoxicity in assessed as recovery of neuronal activity at 10 uM after 24 hrs by fluorescence assay in presence of proteosome inhibitor MG132 relative to control; design: scale not given: the % may be the effect or the level left

CC(C)N(Cc1cc(=O)[nH][nH]1)c1cc(Cl)cc(Cl)c1
EC50 [1]: 610 nM

CC(C)(C)N(Cc1cc(=O)[nH][nH]1)c1cc(Cl)cc(Cl)c1
EC50 [1]: 1270 nM

O=c1cc(CN(c2ccccc2)c2cc(Cl)cc(Cl)c2)[nH][nH]1
EC50 [1]: 1310 nM

CN(Cc1cc(=O)[nH][nH]1)c1ccc(Cl)cc1
EC50 [1]: 830 nM

O=c1[nH][nH]c2c1CCN(c1cc(Cl)cc(Cl)c1)C2
EC50 [1]: 650 nM

CN(Cc1cc(=O)n(Cc2ccccc2)[nH]1)c1cc(Cl)cc(Cl)c1
EC50 [1]: 490 nM

CN(CCCc1cc(=O)[nH][nH]1)c1cc(Cl)cc(Cl)c1
Activity [2]: Active | EC50 [1]: 1450 nM | Activity [3]: inactive

CN(Cc1cc(=O)[nH][nH]1)c1ccc(F)cc1
EC50 [1]: 1400 nM

Cn1[nH]c(COc2cc(Cl)cc(Cl)c2)cc1=O
EC50 [1]: 670 nM

CCN(Cc1cc(=O)[nH][nH]1)c1cc(Cl)cc(Cl)c1
EC50 [1]: 350 nM

O=c1cc(CN2CCCc3ccccc32)[nH][nH]1
EC50 [1]: 800 nM

O=c1cc(CN(Cc2ccccc2)c2cc(Cl)cc(Cl)c2)[nH][nH]1
EC50 [1]: 690 nM

O=c1cc(CN2CCc3ccccc32)[nH][nH]1
EC50 [1]: 1060 nM

CN1N=C(CN(C)c2cc(Cl)cc(Cl)c2)C(C)(C)C1=O
EC50 [1]: > 32000 nM

CN(Cc1cc(=O)n(C)[nH]1)c1cc(Cl)cc(Cl)c1
EC50 [1]: 750 nM

CN(Cc1cc(=O)[nH][nH]1)c1ccc(Cl)cc1Cl
EC50 [1]: 290 nM

CN(Cc1cc(=O)[nH][nH]1)c1cccc2ccccc12
EC50 [1]: 310 nM

CN(Cc1cc(=O)[nH][nH]1)c1ccc(C#N)cc1
EC50 [1]: 1270 nM

O=c1cc(CNc2cc(Cl)cc(Cl)c2)[nH][nH]1
t1/2 [4]: 95 min | t1/2 [5]: 100 min | Papp [6]: 0.6 ×10⁻⁶ cm/s | t1/2 [7]: > 180 min | Ratio [8]: 47.1 | t1/2 [9]: 30 min | EC50 [1]: 780 nM | Papp [10]: 28.1 ×10⁻⁶ cm/s | solubility [11]: >= 150 uM

O=c1[nH][nH]c2c1CN(c1cc(Cl)cc(Cl)c1)CC2
Activity [2]: Active | EC50 [1]: 1450 nM | Activity [3]: inactive

O=c1cc(CN(c2cc(Cl)cc(Cl)c2)C2CC2)[nH][nH]1
EC50 [1]: 530 nM

CN(Cc1cc(=O)[nH][nH]1)c1ccc(Cl)c(Cl)c1
EC50 [1]: 420 nM

O=c1cc(COc2cc(Cl)cc(Cl)c2)[nH][nH]1
t1/2 [5]: 111 min | t1/2 [7]: 173 min | half-life [12]: 36 min | EC50 [1]: 400 nM

Cc1c(CN(C)c2cc(Cl)cc(Cl)c2)n(C)n(C)c1=O
EC50 [1]: > 32000 nM

CN(Cc1cc(=O)[nH][nH]1)c1ccc(Br)cc1
EC50 [1]: 710 nM

CN(Cc1cc(=O)[nH][nH]1)c1cc(Cl)cc(Cl)c1
t1/2 [4]: > 180 min | t1/2 [5]: > 180 min | Papp [6]: 2.2 ×10⁻⁶ cm/s | t1/2 [7]: > 180 min | Activity [13]: 100% | Ratio [8]: 3.5 | t1/2 [9]: 25 min | EC50 [1]: 570 nM | Papp [10]: 7.6 ×10⁻⁶ cm/s | solubility [11]: >= 150 uM

C#CCN(Cc1cc(=O)[nH][nH]1)c1cc(Cl)cc(Cl)c1
EC50 [1]: 1020 nM

COc1cccc(N(C)Cc2cc(=O)[nH][nH]2)c1
EC50 [1]: 810 nM

CN(Cc1cc(=O)[nH][nH]1)c1ccc2ccccc2c1
EC50 [1]: 830 nM

CN(CCc1cc(=O)[nH][nH]1)c1cc(Cl)cc(Cl)c1
EC50 [1]: 1190 nM

CN(Cc1cc(=O)[nH]n1C)c1cc(Cl)cc(Cl)c1
EC50 [1]: > 32000 nM

CN(Cc1cc(=O)n(C)n1C)c1cc(Cl)cc(Cl)c1
EC50 [1]: > 32000 nM

CN(Cc1cc(=O)[nH][nH]1)c1ccccc1Br
EC50 [1]: 1200 nM

CN(Cc1cc(=O)[nH][nH]1)c1cccc(Br)c1
EC50 [1]: 750 nM

CN(Cc1cc(=O)[nH][nH]1)c1ccccc1
EC50 [1]: 750 nM
